# Activity calls are given as the source filed them. The rule behind the calls is not given here.
# Assays:
# Plasma [1] = assay: Plasma protein binding in mouse at 10 uM by equilibrium dialysis; assay type: ADME, cell-free
# Procedure, shortened: (§1)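 Binding to plasma measured by equilibrium dialysis of a 10 µM compound solution. Reported as fraction unbound or percent bound.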
# Staphylococcus aureus [2] = assay: Antibacterial activity against Staphylococcus aureus ATCC 29213 by broth microdilution assay; assay type: functional
# Procedure, shortened: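 Broth microdilution MIC per CLSI recommendations; reproducibility within one 2-fold dilution of the end point.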
# Staphylococcus aureus [3] = assay: Antibacterial activity against Staphylococcus aureus ATCC 29213 by broth microdilution assay in presence of 2% bovine serum albumin; assay type: functional
# Procedure, shortened: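 Broth microdilution MIC per CLSI recommendations, with 2% w/v bovine serum albumin added to the assay medium to track the effect of protein on antibacterial activity.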
# [4] = biological target: T1, Cell division protein FtsZ (Staphylococcus aureus) (UniProt P0A031); assay: Inhibition of Staphylococcus aureus ATCC 29213 FtsZ assessed as lowest drug level required for ballooning of cells by light microscopy
# T1 sequence (whole entry): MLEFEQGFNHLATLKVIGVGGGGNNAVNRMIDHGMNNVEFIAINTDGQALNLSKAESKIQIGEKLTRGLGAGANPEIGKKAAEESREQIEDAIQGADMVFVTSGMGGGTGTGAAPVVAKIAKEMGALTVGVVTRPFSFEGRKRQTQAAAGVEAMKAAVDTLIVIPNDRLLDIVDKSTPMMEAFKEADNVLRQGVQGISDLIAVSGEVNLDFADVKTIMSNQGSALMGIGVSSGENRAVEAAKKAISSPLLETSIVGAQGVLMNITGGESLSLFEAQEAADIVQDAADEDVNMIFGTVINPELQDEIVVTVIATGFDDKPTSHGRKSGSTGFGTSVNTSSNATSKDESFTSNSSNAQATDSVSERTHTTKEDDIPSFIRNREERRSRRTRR
# Procedure, shortened: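 Cocci examined by light microscopy for morphology. Value is the lowest concentration at which ballooning appears; WT is recorded when morphology is unchanged.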
# [5] = Clearance in mouse microsome at 10 uM by LC/MS/MS analysis; assay type: ADME, Liver; conditions: microsomes
# Procedure, shortened: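 Microsomal stability: compound at 10 µM incubated with microsomes. Parent remaining followed over a time course by LC/MS to give clearance per mg protein.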
# Plasma [6] = assay: Metabolic stability in mouse plasma assessed as compound remaining at 10 uM after 24 hrs by LC/MS/MS analysis; assay type: ADME, cell-free
# Procedure, shortened: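 10 µM compound in mouse plasma incubated 24 h at 37 °C. Percent remaining measured by LC/MS.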
# Cytochrome P450 2C19 = Cytochrome P450 2C19 (Homo sapiens, UniProt P33261); assay: Inhibition of human recombinant CYP2C19 by fluorescence assay; assay type: ADME
# Sequence of Cytochrome P450 2C19 (P33261 whole entry): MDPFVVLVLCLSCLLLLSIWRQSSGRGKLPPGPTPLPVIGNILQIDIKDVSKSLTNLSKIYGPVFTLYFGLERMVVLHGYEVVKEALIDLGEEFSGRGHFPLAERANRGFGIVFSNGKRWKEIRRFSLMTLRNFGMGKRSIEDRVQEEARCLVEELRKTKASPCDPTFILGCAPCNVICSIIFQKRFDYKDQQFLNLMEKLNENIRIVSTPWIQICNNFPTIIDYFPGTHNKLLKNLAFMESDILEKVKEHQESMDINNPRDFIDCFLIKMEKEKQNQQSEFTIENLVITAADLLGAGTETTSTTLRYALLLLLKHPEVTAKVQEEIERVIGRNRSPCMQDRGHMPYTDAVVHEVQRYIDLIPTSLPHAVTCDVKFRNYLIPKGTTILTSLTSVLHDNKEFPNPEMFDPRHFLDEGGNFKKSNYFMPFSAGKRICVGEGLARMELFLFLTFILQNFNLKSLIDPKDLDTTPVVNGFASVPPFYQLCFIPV
# Procedure, shortened: (§2)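 Human recombinant CYP isozymes tested by metabolism of fluorogenic substrates, read by fluorescence. IC50 in µg/mL.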
# Cytochrome P450 2C9 = Cytochrome P450 2C9 (Homo sapiens, UniProt P11712); assay: Inhibition of human recombinant CYP2C9 by fluorescence assay; assay type: ADME; procedure, shortened: as §2
# Sequence of Cytochrome P450 2C9 (P11712 whole entry): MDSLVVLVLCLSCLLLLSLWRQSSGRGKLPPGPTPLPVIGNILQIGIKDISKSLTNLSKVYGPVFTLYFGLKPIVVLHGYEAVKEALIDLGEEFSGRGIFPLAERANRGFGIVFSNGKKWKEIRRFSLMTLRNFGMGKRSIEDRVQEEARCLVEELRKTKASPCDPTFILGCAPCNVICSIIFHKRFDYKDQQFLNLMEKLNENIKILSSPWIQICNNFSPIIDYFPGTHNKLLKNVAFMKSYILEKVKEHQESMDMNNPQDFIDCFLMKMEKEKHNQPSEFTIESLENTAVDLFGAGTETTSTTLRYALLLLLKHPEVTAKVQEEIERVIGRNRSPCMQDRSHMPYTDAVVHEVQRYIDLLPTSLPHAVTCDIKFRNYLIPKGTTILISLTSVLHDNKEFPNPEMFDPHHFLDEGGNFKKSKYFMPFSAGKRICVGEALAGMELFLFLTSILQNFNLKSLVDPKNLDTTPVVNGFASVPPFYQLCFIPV
# [7] = Chemical stability in phosphate buffered saline assessed as compound remaining at 10 uM after 24 hrs by LC/MS/MS analysis; assay type: physicochemical; conditions: buffer
# Procedure, shortened: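 10 µM solution in phosphate buffered saline held 24 h at 37 °C. Parent remaining quantified by LC/MS.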
# Cytochrome P450 3A4 = Cytochrome P450 3A4 (Homo sapiens, UniProt P08684); assay: Inhibition of human recombinant CYP3A4 by fluorescence assay; assay type: ADME; procedure, shortened: as §2
# Sequence of Cytochrome P450 3A4 (P08684 whole entry): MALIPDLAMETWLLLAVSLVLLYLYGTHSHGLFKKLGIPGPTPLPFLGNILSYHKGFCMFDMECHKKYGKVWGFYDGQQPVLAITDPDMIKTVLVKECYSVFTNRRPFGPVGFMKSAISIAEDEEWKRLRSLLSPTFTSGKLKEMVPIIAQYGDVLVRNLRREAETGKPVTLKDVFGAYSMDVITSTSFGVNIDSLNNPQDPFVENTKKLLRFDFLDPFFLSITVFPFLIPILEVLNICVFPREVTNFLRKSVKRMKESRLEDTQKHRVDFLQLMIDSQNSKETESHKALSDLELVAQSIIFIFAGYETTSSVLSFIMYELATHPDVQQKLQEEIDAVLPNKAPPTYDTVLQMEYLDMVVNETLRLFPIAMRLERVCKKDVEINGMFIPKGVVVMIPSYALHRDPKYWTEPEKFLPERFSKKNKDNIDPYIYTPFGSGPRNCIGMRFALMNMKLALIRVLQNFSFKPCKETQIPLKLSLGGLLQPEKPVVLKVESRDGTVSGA
# Cytochrome P450 2D6 = Cytochrome P450 2D6 (Homo sapiens, UniProt P10635); assay: Inhibition of human recombinant CYP2D6 by fluorescence assay; assay type: ADME; procedure, shortened: as §2
# Sequence of Cytochrome P450 2D6 (P10635 whole entry): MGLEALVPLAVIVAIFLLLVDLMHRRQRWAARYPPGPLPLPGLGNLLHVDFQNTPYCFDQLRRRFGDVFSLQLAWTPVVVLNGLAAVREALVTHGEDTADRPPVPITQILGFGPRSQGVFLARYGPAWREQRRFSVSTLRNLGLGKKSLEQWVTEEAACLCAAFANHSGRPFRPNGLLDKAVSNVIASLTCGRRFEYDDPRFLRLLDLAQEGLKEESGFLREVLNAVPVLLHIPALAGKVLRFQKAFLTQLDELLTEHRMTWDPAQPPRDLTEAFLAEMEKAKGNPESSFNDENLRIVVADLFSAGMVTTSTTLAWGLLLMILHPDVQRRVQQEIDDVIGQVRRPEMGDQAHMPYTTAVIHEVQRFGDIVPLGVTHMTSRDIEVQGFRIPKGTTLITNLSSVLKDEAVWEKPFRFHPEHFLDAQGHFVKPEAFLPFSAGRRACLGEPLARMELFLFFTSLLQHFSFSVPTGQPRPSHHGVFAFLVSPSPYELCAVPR
# [8] = Clearance in mouse hepatocytes at 10 uM assessed per 10^6 cells by LC/MS/MS analysis; assay type: ADME, cell-based, Liver, Hepatocyte
# Procedure, shortened: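 Hepatocyte stability: compound at 10 µM incubated with hepatocytes. Parent loss over a time course measured by LC/MS/MS, and clearance expressed per 10⁶ cells.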
# Plasma [9] = assay: Fraction unbound in human plasma at 10 uM by equilibrium dialysis; assay type: ADME, cell-free; procedure, shortened: as §1
# Staphylococcus aureus [10] = assay: Antimicrobial activity against Staphylococcus aureus Smith infected in mouse assessed as suppression of bacteria-induced mortality at 3 to 30 mg/kg, sc administered as single dose 1 hr after bacterial inoculation measured on day 2; assay type: functional, organism-based
# Procedure, shortened: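 Mice inoculated IP with an LD90-100 of S. aureus Smith in 0.5 mL brain heart infusion broth with 5% mucin (4×10⁵ CFU/mouse for the IP study, 5×10⁵ CFU/mouse for the SC study). Vehicle or test agent given SC or IP 1 h post-infection at 3, 10 or 30 mg/kg. Mortality followed 7 days. ED50 by nonlinear regression.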
# Staphylococcus aureus [11] = assay: Antimicrobial activity against Staphylococcus aureus Smith infected in sc dosed mouse administered as single dose 1 hr after bacterial inoculation; assay type: functional
# Procedure, shortened: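 Mice inoculated IP with an LD90-100 of S. aureus Smith (5×10^5 CFU/mouse) in 0.5 mL brain heart infusion broth with 5% mucin. Single SC dose of test substance or vehicle 1 h after inoculation, at 3, 10 or 30 mg/kg. Mortality monitored for 7 days. ED50 by nonlinear regression.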
# Plasma [12] = assay: Fraction unbound in mouse plasma at 10 uM by equilibrium dialysis; assay type: ADME, cell-free; procedure, shortened: as §1
# Cytochrome P450 1A2 = biological target: T2, Cytochrome P450 1A2 (Homo sapiens, UniProt P05177); assay: Inhibition of human recombinant CYP1A2 by fluorescence assay; assay type: ADME; procedure, shortened: as §2
# T2 sequence (P05177 whole entry): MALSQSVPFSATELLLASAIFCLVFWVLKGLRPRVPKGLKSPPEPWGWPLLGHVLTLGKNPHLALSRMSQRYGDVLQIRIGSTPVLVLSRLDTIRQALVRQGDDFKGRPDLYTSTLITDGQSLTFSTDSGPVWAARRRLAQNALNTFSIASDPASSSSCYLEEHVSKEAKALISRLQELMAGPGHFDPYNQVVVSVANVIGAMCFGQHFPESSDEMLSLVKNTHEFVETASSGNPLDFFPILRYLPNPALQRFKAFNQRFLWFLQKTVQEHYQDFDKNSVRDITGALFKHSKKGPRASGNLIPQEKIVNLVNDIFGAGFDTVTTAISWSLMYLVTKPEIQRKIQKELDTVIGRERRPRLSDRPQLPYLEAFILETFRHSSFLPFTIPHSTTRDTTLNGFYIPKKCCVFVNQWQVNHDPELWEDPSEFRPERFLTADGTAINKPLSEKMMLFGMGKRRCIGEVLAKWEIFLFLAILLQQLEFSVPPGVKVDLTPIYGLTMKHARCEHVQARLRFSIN
# Staphylococcus aureus [13] = assay: Antimicrobial activity against Staphylococcus aureus Smith infected in ip dosed mouse administered as single dose 1 hr after bacterial inoculation; assay type: functional
# Procedure, shortened: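 Mice inoculated IP with an LD90-100 of S. aureus Smith (4×10^5 CFU/mouse) in 0.5 mL brain heart infusion broth with 5% mucin. Single IP dose of test substance or vehicle 1 h after inoculation, at 3, 10 or 30 mg/kg. Mortality monitored for 7 days. ED50 by nonlinear regression.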
# [14] = biological target: T1, Cell division protein FtsZ (Staphylococcus aureus); assay: Inhibition of Staphylococcus aureus ATCC 29213 FtsZ assessed as appearance of enlarged cells at 2048 to 4096 ug/mL by light microscopy
SMILES,MIC (Staphylococcus aureus [2]) [µg/mL],MIC (Staphylococcus aureus [3]) [µg/mL],Activity [4] [µg/mL],also measured
NC(=O)c1c(F)ccc(OCc2nc3cc(-c4ccccc4)cnc3s2)c1F,0.5,4,,PPB (Plasma [1]): 98.5%
NC(=O)c1c(F)ccc(OCc2ccc3ccccc3n2)c1F,,32,,MIC [4]: 16 µg/mL
COc1ccc2sc(COc3ccc(F)c(C(N)=O)c3F)nc2c1,,,2,
Cc1ccc2sc(COc3ccc(F)c(C(N)=O)c3F)nc2c1,4,,8,
NC(=O)c1c(F)ccc(OCc2nc3cc(O)ccc3s2)c1F,32,,64,
NC(=O)c1ccc2sc(COc3ccc(F)c(C(N)=O)c3F)nc2c1,> 64,,,
Cc1cnc(COc2ccc(F)c(C(N)=O)c2F)s1,256,256,,
NC(=O)c1c(F)ccc(OCc2nc3cccc(Cl)c3s2)c1F,4,,8,
NC(=O)c1c(F)ccc(OCc2nc3cc(-c4ncno4)ccc3s2)c1F,0.5,,0.5,
NC(=O)c1c(F)ccc(OCc2nc3c(Cl)cccc3s2)c1F,16,,8,
Cc1cccc(COc2ccc(F)c(C(N)=O)c2F)n1,,64,,MIC [4]: 32 µg/mL
COc1ccc2nc(COc3ccc(F)c(C(N)=O)c3F)sc2c1,> 256,,,
CCCc1ccc2sc(COc3ccc(F)c(C(N)=O)c3F)nc2c1,,,0.125,
NC(=O)c1c(F)ccc(OCc2nc3cc(Cl)ccc3s2)c1F,,,0.25,CL [5]: 14 µL/min/mg; Stability (Plasma [6]): 99%; PPB (Plasma [1]): 96.4%; IC50 (Cytochrome P450 2C19): > 33.8 µM; IC50 (Cytochrome P450 2C9): > 33.8 µM; Stability [7]: 99%; IC50 (Cytochrome P450 3A4): > 33.8 µM; IC50 (Cytochrome P450 2D6): > 33.8 µM; CL [8]: 31.2 uL/min/10^6cells; Fu (Plasma [9]): 1%; Activity (Staphylococcus aureus [10]): inactive; ED50 (Staphylococcus aureus [11]): > 30 mg/kg; Fu (Plasma [12]): 3%; IC50 (Cytochrome P450 1A2): > 33.8 µM; ED50 (Staphylococcus aureus [13]): 41 mg/kg
Cc1csc(COc2ccc(F)c(C(N)=O)c2F)c1,,128,,MIC [4]: 32 µg/mL
CCCCCCOc1ccc(F)c(C(N)=O)c1F,,32,,MIC [4]: 8 µg/mL
NC(=O)c1c(F)ccc(OCc2nc3cc(C(=O)O)ccc3s2)c1F,> 64,,,
COc1cccc(C(N)=O)c1,2050,4100,,inhibition [14]: Active
NC(=O)c1c(F)ccc(OCc2nc3cc(Cl)ncc3s2)c1F,8,32,,
COC(=O)c1ccc2sc(COc3ccc(F)c(C(N)=O)c3F)nc2c1,1,,2,
NC(=O)c1c(F)ccc(OCc2nc3cc(-c4ccccc4)ccc3s2)c1F,0.25,,0.5,PPB (Plasma [1]): 99.2%

SMILES,MIC (Staphylococcus aureus [2]) [µg/mL],MIC (Staphylococcus aureus [3]) [µg/mL],Activity [4] [µg/mL],also measured
Cc1ccc2nc(COc3ccc(F)c(C(N)=O)c3F)sc2c1,8,,,
NC(=O)c1c(F)ccc(OCc2nc3cc(N)ccc3s2)c1F,> 64,,,
CCOc1ccc2sc(COc3ccc(F)c(C(N)=O)c3F)nc2c1,,,0.125,PPB (Plasma [1]): 96.4%
NC(=O)c1c(F)ccc(OCc2nc3ccccc3s2)c1F,2,8,,MIC [4]: 4 µg/mL
NC(=O)c1c(F)ccc(OCCn2cccn2)c1F,256,256,,
COc1cccc2sc(COc3ccc(F)c(C(N)=O)c3F)nc12,16,,64,
NC(=O)c1c(F)ccc(OCc2nc3ccc(-c4ccccc4)cc3s2)c1F,> 256,,,
NC(=O)c1c(F)ccc(OCc2nc3c(-c4ccccc4)cccc3s2)c1F,> 256,,,
Cc1csc(COc2ccc(F)c(C(N)=O)c2F)n1,,,,MIC [4]: 16 µg/mL
NC(=O)c1c(F)ccc(OCc2nc3cc(C(F)(F)F)ccc3s2)c1F,0.25,,0.5,
NC(=O)c1c(F)ccc(OCc2nc3ccccc3o2)c1F,128,,,MIC [4]: 256 µg/mL
NC(=O)c1c(F)ccc(OCc2nc3cc(Br)ccc3s2)c1F,0.125,,0.25,
NC(=O)c1c(F)ccc(OCc2nc3cc(-c4ncc[nH]4)ccc3s2)c1F,> 64,,,
Cc1cccc2sc(COc3ccc(F)c(C(N)=O)c3F)nc12,16,,2050,
CN(C)c1ccc2sc(COc3ccc(F)c(C(N)=O)c3F)nc2c1,> 64,,,
NC(=O)c1c(F)ccc(OCc2nc3cccc(-c4ccccc4)c3s2)c1F,> 256,,,
NC(=O)c1c(F)ccc(OCc2nc3ccc(Cl)cc3s2)c1F,4,,8,
COc1cc2nc(COc3ccc(F)c(C(N)=O)c3F)sc2nc1Cl,16,> 64,,
NC(=O)c1c(F)ccc(Oc2nc3ccccc3s2)c1F,> 256,> 256,,
CCOc1cnc2sc(COc3ccc(F)c(C(N)=O)c3F)nc2c1,0.125,0.25,,PPB (Plasma [1]): 89.9%

# Reference: ChEMBL document CHEMBL1157799, “Creating an antibacterial with in vivo efficacy: synthesis and characterization of potent inhibitors of the bacterial cell division protein FtsZ with improved pharmaceutical properties” (J Med Chem, 2010)
